Data published in ChEMBL document CHEMBL4017509, “A Dual Modulator of Farnesoid X Receptor and Soluble Epoxide Hydrolase To Counter Nonalcoholic Steatohepatitis” (J Med Chem, 2017).
Active and inactive are the calls of the source. The rule behind the calls is not given here.

Legend:
[1] = tested on: HepG2; assay: Cytotoxicity against human HepG2 cells up to 100 uM after 48 hrs by WST1 assay; assay type: cell-based; conditions: hepg2, 48 h
[2] = molecular target: Retinoic acid receptor RXR-beta (Homo sapiens) (UniProt P28702); assay: Transactivation of human GAL4-fused RXRbeta ligand binding domain expressed in […] cells at 10 uM after 12 to 14 hrs by dual-glo luciferase reporter gene assay; assay type: cell-based
In short: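 HEK293T cells in DMEM/10% FCS, Opti-MEM before Lipofectamine LTX transfection with pFR-Luc reporter, pRL-SV40 and pFA-CMV GAL4–LBD plasmid. 5 h later compound in 0.1% DMSO, Opti-MEM, overnight (12−14 h). Dual luciferase; firefly/renilla ×1000 = RLU, fold over DMSO control; triplicates, ≥3 independent repeats.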

[3] = molecular target: T1, Bile acid receptor (Homo sapiens) (UniProt Q96RI1); assay: Transactivation of FXR in human HepG2 cells assessed as SREBP1c mRNA expression at 1 uM after 8 to 16 hrs by SYBR green based qRT-PCR analysis relative to DMSO control; assay type: cell-based
T1 sequence (whole entry): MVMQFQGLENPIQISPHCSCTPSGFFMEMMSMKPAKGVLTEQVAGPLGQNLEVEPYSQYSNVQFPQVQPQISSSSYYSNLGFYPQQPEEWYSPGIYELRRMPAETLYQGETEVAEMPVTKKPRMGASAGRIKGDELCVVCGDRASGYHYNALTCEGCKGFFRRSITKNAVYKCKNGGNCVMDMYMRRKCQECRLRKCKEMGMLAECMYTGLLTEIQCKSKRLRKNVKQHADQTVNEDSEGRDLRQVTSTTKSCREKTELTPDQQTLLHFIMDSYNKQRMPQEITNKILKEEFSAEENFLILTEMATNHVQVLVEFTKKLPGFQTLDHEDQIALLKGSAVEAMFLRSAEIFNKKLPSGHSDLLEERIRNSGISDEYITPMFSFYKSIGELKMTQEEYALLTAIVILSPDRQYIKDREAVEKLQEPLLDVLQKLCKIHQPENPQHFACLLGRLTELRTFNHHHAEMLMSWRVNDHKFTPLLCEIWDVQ
In short: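 HepG2 cells incubated with test compound (0.1 and 1 μM) or 0.1% DMSO for 8 or 16 h, washed in cold PBS, RNA extracted; target mRNA by SYBR Green qRT-PCR, duplicate samples, ≥4 independent experiments; comparative ΔΔCt with GAPDH reference, vehicle set as 100%.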

[4] = molecular target: T2, Bifunctional epoxide hydrolase 2 (Homo sapiens) (UniProt P34913); assay: Inhibition of sEH in human HepG2 cells assessed as NF-kappaB mRNA expression at 1 uM after 8 to 16 hrs by SYBR green based qRT-PCR analysis relative to DMSO control; assay type: cell-based
T2 sequence (whole entry): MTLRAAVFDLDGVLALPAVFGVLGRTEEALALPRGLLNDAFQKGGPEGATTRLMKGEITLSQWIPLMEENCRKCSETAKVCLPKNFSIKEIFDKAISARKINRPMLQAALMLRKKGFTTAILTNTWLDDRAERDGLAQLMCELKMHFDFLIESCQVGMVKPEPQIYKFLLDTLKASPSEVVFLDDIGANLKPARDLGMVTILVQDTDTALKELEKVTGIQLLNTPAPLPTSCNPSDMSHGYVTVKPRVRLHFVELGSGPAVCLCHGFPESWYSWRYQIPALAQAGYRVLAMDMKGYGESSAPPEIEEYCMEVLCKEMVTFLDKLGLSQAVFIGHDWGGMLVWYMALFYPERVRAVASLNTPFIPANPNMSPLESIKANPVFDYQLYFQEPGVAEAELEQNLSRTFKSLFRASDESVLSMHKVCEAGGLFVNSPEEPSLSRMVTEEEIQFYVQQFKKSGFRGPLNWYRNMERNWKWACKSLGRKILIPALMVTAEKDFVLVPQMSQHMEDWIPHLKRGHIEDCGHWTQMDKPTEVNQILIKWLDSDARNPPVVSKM
In short: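 HepG2 cells treated with compound or 0.1% DMSO vehicle; NF-κB mRNA quantified by SYBR Green qRT-PCR, comparative ΔΔCt with GAPDH reference; expressed as % of vehicle (100%).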

[5] = tested on: Liver; assay: Drug metabolism in Sprague-Dawley rat liver microsomes assessed as 4-tert-butyl-N-(2-chloro-4-(methylsulfonamido)benzyl)-3-hydroxybenzamide formation at 10 uM preincubated with NADPH regenerating system for 5 mins followed by addition of liver microsomes by LC-MS/MS method; assay type: ADME, microsome

Retinoic acid receptor RXR-beta (Homo sapiens), sequence (P28702 whole entry, the tested form may be a part): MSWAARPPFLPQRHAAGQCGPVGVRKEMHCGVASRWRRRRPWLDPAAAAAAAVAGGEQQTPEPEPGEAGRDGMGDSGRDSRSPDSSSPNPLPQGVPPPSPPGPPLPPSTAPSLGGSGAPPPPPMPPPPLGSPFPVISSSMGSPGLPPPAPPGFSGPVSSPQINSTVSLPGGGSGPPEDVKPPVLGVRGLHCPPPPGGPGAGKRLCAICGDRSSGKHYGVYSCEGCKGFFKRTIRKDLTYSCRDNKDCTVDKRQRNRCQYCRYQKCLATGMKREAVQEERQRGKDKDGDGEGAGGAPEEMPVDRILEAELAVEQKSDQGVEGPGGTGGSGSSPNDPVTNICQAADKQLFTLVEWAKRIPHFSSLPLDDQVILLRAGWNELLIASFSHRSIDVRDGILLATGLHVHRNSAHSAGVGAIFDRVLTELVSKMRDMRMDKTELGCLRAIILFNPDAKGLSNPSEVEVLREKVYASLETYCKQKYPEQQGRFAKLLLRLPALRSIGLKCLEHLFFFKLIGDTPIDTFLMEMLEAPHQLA

For `CC(C)(C)c1ccc(C(=O)NCc2ccc(NS(C)(=O)=O)cc2Cl)cc1`, the Activity [1] was “Non-Toxic”, the Activity [2] was “inactive” and the Activity [3] was 36%. For the same molecule, the inhibition [4] was 17.6% and the Drug metabolism [5] was “Metabolite_Notdetected”.
